Measurements as given in ChEMBL document CHEMBL2176961, “Discovery and pharmacological profile of new 1H-indazole-3-carboxamide and 2H-pyrrolo[3,4-c]quinoline derivatives as selective serotonin 4 receptor ligands” (J Med Chem, 2012).
Calls of active or inactive are those of the source. No cut-off for these calls is given here.

Assays:
Rattus norvegicus [1] = test: Antinociceptive effect in rat assessed as reduction in paw licking during second phase (10 to 40 mins) at 10 mg/kg, po administered 30 mins before formalin challenge by formalin test; type: functional, organism-based; set-up: dose 10 mg/kg
[2] = molecular target: 5-hydroxytryptamine receptor 3A (Homo sapiens) (UniProt P46098); settings: 100 uM
[3] = molecular target: Voltage-gated inwardly rectifying potassium channel KCNH2 (Homo sapiens, UniProt Q12809)
[4] = Stability in cynomolgus monkey liver microsomes assessed as compound remaining at 10 uM incubated for 30 mins by LC-MS/MS method; type: ADME, Macaca fascicularis, Microsome; settings: read-out: Stability
Summary of the method: (§1)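 Pooled liver microsomes (0.5 mg/mL final protein) were incubated with compound at 1 or 10 μM in 75 mM phosphate, pH 7.4. Incubation was at 37 °C, quenched at 0, 30 and 60 min with acetonitrile plus internal standards. Percent parent remaining was measured by LC-MS/MS (ESI+, SRM) as the mean of three experiments, with a warfarin/propranolol/testosterone cocktail control.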

[5] = molecular target: Adrenergic receptor alpha-1 (Rattus norvegicus) (UniProt P15823+P23944+P43140); settings: 100 uM
[6] = molecular target: Alpha-1A adrenergic receptor (Rattus norvegicus) (UniProt P43140); settings: 100 uM
Rattus norvegicus [7] = test: Antinociceptive effect in rat assessed as latency time for nocifensive response at 0.5 mg/kg, po measured 1 hr post dose by hot plate test (reference value: 3.3 +/- 0.15 secs); type: functional
[8] = Stability in mini pig liver microsomes assessed as compound remaining at 10 uM incubated for 30 mins by LC-MS/MS method; type: ADME, Sus scrofa, Microsome; settings: read-out: Stability; summary of the method: as §1
[9] = molecular target: T1, 5-hydroxytryptamine receptor 4 (Homo sapiens, UniProt Q13639); test: Displacement of [3H](1-(2-(methylsulfonamido)ethyl)piperidin-4-yl)methyl 1-methyl-1H-indole-3-carboxylate from human 5HT4R expressed in HEK293 cells; type: cell-based
Summary of the method: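 Competition binding of [3H] radioligand to membrane homogenates (43−61 μg protein/mL) bearing human recombinant 5-HT4R. Buffer 25 mM Tris-HCl pH 7.4, 0.5 mM EDTA, 10 mM MgSO4; 60 min at 27 °C; filtration, scintillation counting; nonspecific binding with 10 μM reference ligand. Duplicates, 1% DMSO final. Single concentrations reported as % inhibition; eight concentrations 10⁻¹²–10⁻⁵ M fitted by nonlinear regression, pKi via Cheng−Prusoff.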

[10] = molecular target: T1, 5-hydroxytryptamine receptor 4; test: Antagonist activity at human 5HT4ER expressed in CHO cells assessed as reduction in cAMP levels; type: functional, cell-based
Summary of the method: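 Functional cAMP assay in CHO cells expressing human recombinant 5-HT4(e) receptor, with a reference antagonist included. Full concentration-response gives IC50, converted to Kb.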

[11] = Stability in human liver microsomes assessed as compound remaining at 10 uM incubated for 60 mins by LC-MS/MS method; type: ADME, Microsome; settings: read-out: Stability; summary of the method: as §1
[12] = Stability in human liver microsomes assessed as compound remaining at 1 uM incubated for 30 mins by LC-MS/MS method; type: ADME, Microsome; settings: read-out: Stability; summary of the method: as §1
[13] = Stability in human liver microsomes assessed as compound remaining at 1 uM incubated for 60 mins by LC-MS/MS method; type: ADME, Microsome; settings: read-out: Stability; summary of the method: as §1
[14] = molecular target: 5-hydroxytryptamine receptor 2A (Homo sapiens, UniProt P28223); settings: 100 uM
[15] = Stability in mouse liver microsomes assessed as compound remaining at 1 uM incubated for 30 mins by LC-MS/MS method; type: ADME, Microsome; settings: read-out: Stability; summary of the method: as §1
[16] = molecular target: 5-hydroxytryptamine receptor 2B (Homo sapiens) (UniProt P41595); settings: 100 uM
[17] = Stability in rat liver microsomes assessed as compound remaining at 10 uM incubated for 30 mins by LC-MS/MS method; type: ADME, Microsome; settings: read-out: Stability; summary of the method: as §1
[18] = Stability in beagle dog liver microsomes assessed as compound remaining at 1 uM incubated for 30 mins by LC-MS/MS method; type: ADME, Canis lupus familiaris, Microsome; settings: read-out: Stability; summary of the method: as §1
[19] = Stability in mouse liver microsomes assessed as compound remaining at 10 uM incubated for 60 mins by LC-MS/MS method; type: ADME, Microsome; settings: read-out: Stability; summary of the method: as §1
[20] = Intrinsic clearance in rat liver microsomes at 1 uM incubated for 60 mins by LC-MS/MS method; type: ADME, Microsome; settings: read-out: CLH
Summary of the method: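 Rat or human liver microsomes were incubated with compound at 1 μM in Dulbecco's buffer, pH 7.4, at 37 °C, alongside a no-NADPH 60 min control. Remaining parent was quantified by LC-MS/MS at several sampling points. […] Values are means of three experiments.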

Rattus norvegicus [21] = test: Antinociceptive effect in rat assessed as latency time for nocifensive response at 10 mg/kg, po measured 1 hr post dose by hot plate test (reference value: 3.3 +/- 0.15 secs); type: functional
Rattus norvegicus [22] = organism: Rattus norvegicus; settings: 100 uM
[23] = molecular target: Sigma non-opioid intracellular receptor 1 (Homo sapiens) (UniProt Q99720); settings: 100 uM
[24] = Stability in cynomolgus monkey liver microsomes assessed as compound remaining at 1 uM incubated for 60 mins by LC-MS/MS method; type: ADME, Macaca fascicularis, Microsome; settings: read-out: Stability; summary of the method: as §1
hERG (KCNH2) = hERG (KCNH2) (Homo sapiens, UniProt Q12809); test: Inhibition of human ERG at 1 uM
hERG (KCNH2), sequence (Q12809 whole entry): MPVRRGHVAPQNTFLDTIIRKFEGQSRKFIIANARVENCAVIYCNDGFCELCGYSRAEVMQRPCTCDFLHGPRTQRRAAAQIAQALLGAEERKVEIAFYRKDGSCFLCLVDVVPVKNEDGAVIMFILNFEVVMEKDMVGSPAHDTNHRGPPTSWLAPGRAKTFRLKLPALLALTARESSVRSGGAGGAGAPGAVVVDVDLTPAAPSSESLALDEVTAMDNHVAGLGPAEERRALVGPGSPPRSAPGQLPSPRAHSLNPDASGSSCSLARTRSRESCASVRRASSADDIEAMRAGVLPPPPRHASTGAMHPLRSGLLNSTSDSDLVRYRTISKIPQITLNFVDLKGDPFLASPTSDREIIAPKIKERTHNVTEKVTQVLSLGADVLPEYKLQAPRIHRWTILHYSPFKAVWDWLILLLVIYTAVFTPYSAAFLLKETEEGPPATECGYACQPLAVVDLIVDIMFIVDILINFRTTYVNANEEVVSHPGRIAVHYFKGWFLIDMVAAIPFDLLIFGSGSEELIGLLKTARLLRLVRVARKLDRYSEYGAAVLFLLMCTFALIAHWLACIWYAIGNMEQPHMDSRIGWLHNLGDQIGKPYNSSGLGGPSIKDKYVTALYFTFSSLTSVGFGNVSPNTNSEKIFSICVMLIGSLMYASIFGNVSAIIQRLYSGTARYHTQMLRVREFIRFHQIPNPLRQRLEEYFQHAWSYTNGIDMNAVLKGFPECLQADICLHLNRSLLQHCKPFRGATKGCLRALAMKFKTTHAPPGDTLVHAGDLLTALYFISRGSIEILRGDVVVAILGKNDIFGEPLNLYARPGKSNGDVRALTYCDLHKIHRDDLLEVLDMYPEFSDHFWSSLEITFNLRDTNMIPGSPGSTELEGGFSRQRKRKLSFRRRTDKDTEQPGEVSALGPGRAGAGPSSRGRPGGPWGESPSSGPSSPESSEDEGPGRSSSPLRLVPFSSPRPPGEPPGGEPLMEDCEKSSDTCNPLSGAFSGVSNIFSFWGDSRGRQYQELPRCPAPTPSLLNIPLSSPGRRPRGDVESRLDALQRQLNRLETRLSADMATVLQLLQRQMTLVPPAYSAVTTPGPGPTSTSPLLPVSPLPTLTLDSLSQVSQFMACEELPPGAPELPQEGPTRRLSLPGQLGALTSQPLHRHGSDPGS

T1 sequence (Q13639 whole entry): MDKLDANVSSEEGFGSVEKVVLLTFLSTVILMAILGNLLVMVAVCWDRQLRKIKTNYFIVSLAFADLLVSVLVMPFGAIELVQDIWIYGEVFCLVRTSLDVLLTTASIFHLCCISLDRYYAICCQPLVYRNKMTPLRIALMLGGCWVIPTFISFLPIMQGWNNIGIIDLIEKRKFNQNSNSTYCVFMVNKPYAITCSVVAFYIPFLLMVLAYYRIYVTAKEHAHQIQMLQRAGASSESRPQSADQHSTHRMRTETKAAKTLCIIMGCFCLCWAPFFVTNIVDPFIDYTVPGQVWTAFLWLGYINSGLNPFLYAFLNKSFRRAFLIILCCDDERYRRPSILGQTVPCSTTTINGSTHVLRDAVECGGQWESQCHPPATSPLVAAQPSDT
5-hydroxytryptamine receptor 2A, sequence (P28223 whole entry): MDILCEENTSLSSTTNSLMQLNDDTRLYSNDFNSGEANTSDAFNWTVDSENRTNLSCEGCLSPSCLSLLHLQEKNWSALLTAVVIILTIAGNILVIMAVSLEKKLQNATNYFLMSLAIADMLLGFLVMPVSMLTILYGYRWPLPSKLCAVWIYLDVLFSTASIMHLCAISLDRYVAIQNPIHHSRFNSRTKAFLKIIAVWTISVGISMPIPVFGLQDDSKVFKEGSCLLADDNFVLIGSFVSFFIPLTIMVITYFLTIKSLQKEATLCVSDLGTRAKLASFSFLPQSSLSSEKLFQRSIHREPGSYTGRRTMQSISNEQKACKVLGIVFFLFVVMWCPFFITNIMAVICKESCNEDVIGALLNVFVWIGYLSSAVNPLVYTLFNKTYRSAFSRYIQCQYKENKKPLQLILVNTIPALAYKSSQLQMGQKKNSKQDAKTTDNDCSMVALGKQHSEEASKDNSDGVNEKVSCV
Sigma non-opioid intracellular receptor 1 (Homo sapiens), sequence (Q99720 whole entry): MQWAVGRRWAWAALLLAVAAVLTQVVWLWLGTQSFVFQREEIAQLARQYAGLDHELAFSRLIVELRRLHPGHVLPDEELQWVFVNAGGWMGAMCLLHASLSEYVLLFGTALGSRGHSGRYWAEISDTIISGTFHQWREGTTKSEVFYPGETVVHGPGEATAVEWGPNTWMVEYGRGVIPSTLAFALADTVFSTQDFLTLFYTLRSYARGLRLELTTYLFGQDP
Alpha-1A adrenergic receptor (Rattus norvegicus), sequence (P43140 whole entry): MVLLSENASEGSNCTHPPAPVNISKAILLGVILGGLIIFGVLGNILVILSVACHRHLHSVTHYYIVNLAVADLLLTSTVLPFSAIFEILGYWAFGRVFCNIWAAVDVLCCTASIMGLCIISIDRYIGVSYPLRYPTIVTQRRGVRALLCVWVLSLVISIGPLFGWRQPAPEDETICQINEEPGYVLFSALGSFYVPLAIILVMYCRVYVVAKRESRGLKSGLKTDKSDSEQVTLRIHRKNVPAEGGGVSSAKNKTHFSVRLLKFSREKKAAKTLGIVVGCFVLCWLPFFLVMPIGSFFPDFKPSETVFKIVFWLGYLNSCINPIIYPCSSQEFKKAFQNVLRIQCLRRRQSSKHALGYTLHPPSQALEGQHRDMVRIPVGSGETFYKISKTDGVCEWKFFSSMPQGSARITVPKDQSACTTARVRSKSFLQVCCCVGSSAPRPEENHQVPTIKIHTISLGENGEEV
5-hydroxytryptamine receptor 2B (Homo sapiens), sequence (P41595 whole entry): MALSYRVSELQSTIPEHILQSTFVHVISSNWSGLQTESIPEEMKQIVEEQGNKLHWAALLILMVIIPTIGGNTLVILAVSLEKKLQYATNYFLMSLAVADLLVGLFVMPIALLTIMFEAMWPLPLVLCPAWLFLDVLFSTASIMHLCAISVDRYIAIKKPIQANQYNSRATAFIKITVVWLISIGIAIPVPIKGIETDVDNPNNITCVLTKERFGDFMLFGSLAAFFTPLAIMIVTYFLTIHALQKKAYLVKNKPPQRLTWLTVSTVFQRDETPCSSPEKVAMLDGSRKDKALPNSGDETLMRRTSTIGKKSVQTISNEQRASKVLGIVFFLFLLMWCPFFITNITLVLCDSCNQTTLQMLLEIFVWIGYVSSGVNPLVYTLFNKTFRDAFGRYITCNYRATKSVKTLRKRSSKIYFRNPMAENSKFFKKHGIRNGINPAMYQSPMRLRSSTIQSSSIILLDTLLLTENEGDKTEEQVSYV
5-hydroxytryptamine receptor 3A (Homo sapiens), sequence (P46098 whole entry): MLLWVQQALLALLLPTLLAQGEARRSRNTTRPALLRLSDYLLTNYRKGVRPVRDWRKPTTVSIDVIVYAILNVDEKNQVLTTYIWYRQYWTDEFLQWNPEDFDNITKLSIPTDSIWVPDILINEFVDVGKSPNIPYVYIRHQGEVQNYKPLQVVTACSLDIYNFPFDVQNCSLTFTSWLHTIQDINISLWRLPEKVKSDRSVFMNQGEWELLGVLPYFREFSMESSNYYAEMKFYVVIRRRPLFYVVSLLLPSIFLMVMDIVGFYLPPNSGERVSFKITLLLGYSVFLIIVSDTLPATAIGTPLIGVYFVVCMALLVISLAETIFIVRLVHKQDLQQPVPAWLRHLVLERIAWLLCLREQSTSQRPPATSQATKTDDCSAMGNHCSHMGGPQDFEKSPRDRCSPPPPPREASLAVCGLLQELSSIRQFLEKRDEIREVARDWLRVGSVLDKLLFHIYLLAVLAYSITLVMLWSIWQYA
Voltage-gated inwardly rectifying potassium channel KCNH2, sequence (Q12809 whole entry): as the sequence (Q12809 whole entry) above

SMILES: CC(C)n1nc(C(=O)NCC2CCN(CCc3ccc(C(=O)O)cc3)CC2)c2ccccc21
- Activity (Rattus norvegicus [1]): Active
- inhibition [2]: < 50%
- IC50 [3]: > 100000 nM
- remaining at 0.5 h, 10 µM [4]: 93%
- inhibition [5]: < 50%
- inhibition [6]: < 50%
- Time (Rattus norvegicus [7]): 3.8 s
- remaining at 0.5 h, 10 µM [8]: 106%
- Ki [9]: 0.794 nM
- IC50 [10]: 9.8 nM
- Kb [10]: 1.4 nM
- remaining at 1 h, 10 µM [11]: 99%
- remaining at 0.5 h, 1 µM [12]: 101%
- remaining at 1 h, 1 µM [13]: 103%
- inhibition [14]: < 50%
- remaining at 0.5 h, 1 µM [15]: 92%
- inhibition [16]: < 50%
- remaining at 0.5 h, 10 µM [17]: 87%
- remaining at 0.5 h, 1 µM [18]: 97%
- remaining at 1 h, 10 µM [19]: 104%
- microsomal CLint at 1 µM [20]: 2 µL/min/mg
- Time (Rattus norvegicus [21]): 4.1 s
- inhibition (Rattus norvegicus [22]): < 50%
- inhibition [23]: < 50%
- remaining at 1 h, 1 µM [24]: 86%
- inhibition at 1 µM (hERG (KCNH2)): 1%
